# Assays:
# Format in all cases: functional
# Details in all cases: read-out: GI
# NCI-H460 = experiment: Growth inhibition of human NCI-H460 cells at 10 uM incubated for 48 hrs by sulforhodamine B assay relative to control
# Outline: (§1)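 NCI one-dose screen. Cells grown in RPMI 1640 with 5% FBS and 2 mM L-glutamine, plated and incubated 24 h at 37 °C, 5% CO2. DMSO-dissolved drug added, then 48 h further incubation. Adherent cells fixed with cold TCA, suspension cells fixed after settling. Stained with 0.4% SRB, absorbance read at 515 nm. Reported as percent growth relative to no-drug control and time-zero cell number.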
# UACC-257 = experiment: Growth inhibition of human UACC-257 cells at 10 uM incubated for 48 hrs by sulforhodamine B assay relative to control
# Outline: (§2)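 NCI one-dose screen across a 59-line panel. Cells were grown in RPMI 1640 with 5% FBS and 2 mM L-glutamine, plated and pre-incubated 24 h, then exposed to drug for 48 h at 37 °C, 5% CO2. Adherent cells were fixed with cold TCA (10% final), stained with 0.4% SRB in 1% acetic acid and read at 515 nm. Result is percent growth relative to no-drug control and time-zero cell count.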
# KM12 = experiment: Growth inhibition of human KM12 cells at 10 uM incubated for 48 hrs by sulforhodamine B assay relative to control
# Outline: (§3)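 NCI-60 single-dose screen. Cells were grown in RPMI 1640 with 5% FBS and 2 mM L-glutamine and plated 24 h before drug addition. Compound was added at one concentration in DMSO-derived medium and incubated for 48 h at 37 °C in 5% CO2. Read-out was SRB protein stain at 515 nm. Result is percent growth versus the no-drug control and the time-zero cell count; values below 0 indicate lethality.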
# Malme-3M = experiment: Growth inhibition of human Malme-3M cells at 10 uM incubated for 48 hrs by sulforhodamine B assay relative to control; outline: as §1
# Hs-578T = experiment: Growth inhibition of human HS-578T cells at 10 uM incubated for 48 hrs by sulforhodamine B assay relative to control; outline: as §3
# SF-539 = experiment: Growth inhibition of human SF-539 cells at 10 uM incubated for 48 hrs by sulforhodamine B assay relative to control; outline: as §1
# OVCAR-8 = experiment: Growth inhibition of human OVCAR-8 cells at 10 uM incubated for 48 hrs by sulforhodamine B assay relative to control; outline: as §1
# BT-549 = experiment: Growth inhibition of human BT-549 cells at 10 uM incubated for 48 hrs by sulforhodamine B assay relative to control; outline: as §3
# T47D = experiment: Growth inhibition of human T47D cells at 10 uM incubated for 48 hrs by sulforhodamine B assay relative to control; outline: as §2
# HOP-62 = experiment: Growth inhibition of human HOP-62 cells at 10 uM incubated for 48 hrs by sulforhodamine B assay relative to control; outline: as §3
# PC-3 = experiment: Growth inhibition of human PC-3 cells at 10 uM incubated for 48 hrs by sulforhodamine B assay relative to control; outline: as §1
# SK-MEL-5 = experiment: Growth inhibition of human SK-MEL-5 cells at 10 uM incubated for 48 hrs by sulforhodamine B assay relative to control; outline: as §1
# EKVX = experiment: Growth inhibition of human EKVX cells at 10 uM incubated for 48 hrs by sulforhodamine B assay relative to control; outline: as §3
# OVCAR-3 = experiment: Growth inhibition of human OVCAR-3 cells at 10 uM incubated for 48 hrs by sulforhodamine B assay relative to control; outline: as §1
# TK-10 = experiment: Growth inhibition of human TK-10 cells at 10 uM incubated for 48 hrs by sulforhodamine B assay relative to control; outline: as §2
# UACC-62 = experiment: Growth inhibition of human UACC-62 cells at 10 uM incubated for 48 hrs by sulforhodamine B assay relative to control; outline: as §2
# SR = experiment: Growth inhibition of human SR cells at 10 uM incubated for 48 hrs by sulforhodamine B assay relative to control; outline: as §1
# NCI-H322M = experiment: Growth inhibition of human NCI-H322M cells at 10 uM incubated for 48 hrs by sulforhodamine B assay relative to control; outline: as §1
# OVCAR-4 = experiment: Growth inhibition of human OVCAR-4 cells at 10 uM incubated for 48 hrs by sulforhodamine B assay relative to control; outline: as §1
# NCI-H522 = experiment: Growth inhibition of human NCI-H522 cells at 10 uM incubated for 48 hrs by sulforhodamine B assay relative to control; outline: as §1
# SK-MEL-28 = experiment: Growth inhibition of human SK-MEL-28 cells at 10 uM incubated for 48 hrs by sulforhodamine B assay relative to control; outline: as §1
# NCI-H226 = experiment: Growth inhibition of human NCI-H226 cells at 10 uM incubated for 48 hrs by sulforhodamine B assay relative to control; outline: as §1
# SK-MEL-2 = experiment: Growth inhibition of human SK-MEL-2 cells at 10 uM incubated for 48 hrs by sulforhodamine B assay relative to control; outline: as §1
# NCI-H23 = experiment: Growth inhibition of human NCI-H23 cells at 10 uM incubated for 48 hrs by sulforhodamine B assay relative to control; outline: as §1
# SW-620 = experiment: Growth inhibition of human SW-620 cells at 10 uM incubated for 48 hrs by sulforhodamine B assay relative to control; outline: as §2
# SN12C = experiment: Growth inhibition of human SN12C cells at 10 uM incubated for 48 hrs by sulforhodamine B assay relative to control; outline: as §1
# NCI/ADR-RES = experiment: Growth inhibition of human NCI/ADR-RES cells at 10 uM incubated for 48 hrs by sulforhodamine B assay relative to control; outline: as §1
# HOP-92 = experiment: Growth inhibition of human HOP-92 cells at 10 uM incubated for 48 hrs by sulforhodamine B assay relative to control; outline: as §3
# MDA-MB-468 = experiment: Growth inhibition of human MDA-MB-468 cells at 10 uM incubated for 48 hrs by sulforhodamine B assay relative to control; outline: as §3
# A498 = experiment: Growth inhibition of human A498 cells at 10 uM incubated for 48 hrs by sulforhodamine B assay relative to control; outline: as §2
# RXF 393 = experiment: Growth inhibition of human RXF 393 cells at 10 uM incubated for 48 hrs by sulforhodamine B assay relative to control; outline: as §1
# K562 = experiment: Growth inhibition of human K562 cells at 10 uM incubated for 48 hrs by sulforhodamine B assay relative to control; outline: as §3
# LOX IMVI = experiment: Growth inhibition of human LOX IMVI cells at 10 uM incubated for 48 hrs by sulforhodamine B assay relative to control; outline: as §3
# SNB-19 = experiment: Growth inhibition of human SNB-19 cells at 10 uM incubated for 48 hrs by sulforhodamine B assay relative to control; outline: as §1
# COLO 205 = experiment: Growth inhibition of human COLO 205 cells at 10 uM incubated for 48 hrs by sulforhodamine B assay relative to control; outline: as §3
# IGROV-1 = experiment: Growth inhibition of human IGROV-1 cells at 10 uM incubated for 48 hrs by sulforhodamine B assay relative to control; outline: as §3
# MOLT-4 = experiment: Growth inhibition of human MOLT-4 cells at 10 uM incubated for 48 hrs by sulforhodamine B assay relative to control; outline: as §1
Compound,inhibition of growth at 10 µM (NCI-H460),inhibition of growth at 10 µM (UACC-257),inhibition of growth at 10 µM (KM12),inhibition of growth at 10 µM (Malme-3M),inhibition of growth at 10 µM (Hs-578T),inhibition of growth at 10 µM (SF-539),inhibition of growth at 10 µM (OVCAR-8),inhibition of growth at 10 µM (BT-549),inhibition of growth at 10 µM (T47D),inhibition of growth at 10 µM (HOP-62),inhibition of growth at 10 µM (PC-3),inhibition of growth at 10 µM (SK-MEL-5),inhibition of growth at 10 µM (EKVX),inhibition of growth at 10 µM (OVCAR-3),inhibition of growth at 10 µM (TK-10),inhibition of growth at 10 µM (UACC-62),inhibition of growth at 10 µM (SR),inhibition of growth at 10 µM (NCI-H322M),inhibition of growth at 10 µM (OVCAR-4),inhibition of growth at 10 µM (NCI-H522),also measured
COc1cc2nc(-c3ccc(C(F)(F)F)cc3)cc(OCCN3CCCCC3)c2cc1OC,13%,13%,13%,13%,13%,13%,13%,13%,13%,13%,13%,13%,13%,13%,13%,13%,13%,13%,13%,13%,inhibition of growth at 10 µM (SK-MEL-28): 13%; inhibition of growth at 10 µM (NCI-H226): 13%; inhibition of growth at 10 µM (SK-MEL-2): 13%; inhibition of growth at 10 µM (NCI-H23): 13%; inhibition of growth at 10 µM (SW-620): 13%; inhibition of growth at 10 µM (SN12C): 13%; inhibition of growth at 10 µM (NCI/ADR-RES): 13%; inhibition of growth at 10 µM (HOP-92): 13%; inhibition of growth at 10 µM (MDA-MB-468): 13%; inhibition of growth at 10 µM (A498): 13%; inhibition of growth at 10 µM (RXF 393): 13%; inhibition of growth at 10 µM (K562): 13%; inhibition of growth at 10 µM (LOX IMVI): 13%; inhibition of growth at 10 µM (SNB-19): 13%; inhibition of growth at 10 µM (COLO 205): 13%; inhibition of growth at 10 µM (IGROV-1): 13%; inhibition of growth at 10 µM (MOLT-4): 13%
COc1cc2nc(-c3ccc(Cl)cc3)cc(OCCN3CCCCC3)c2cc1OC,3%,3%,3%,3%,3%,3%,3%,3%,3%,3%,3%,3%,3%,3%,3%,3%,3%,3%,3%,3%,inhibition of growth at 10 µM (SK-MEL-28): 3%; inhibition of growth at 10 µM (NCI-H226): 3%; inhibition of growth at 10 µM (SK-MEL-2): 3%; inhibition of growth at 10 µM (NCI-H23): 3%; inhibition of growth at 10 µM (SW-620): 3%; inhibition of growth at 10 µM (SN12C): 3%; inhibition of growth at 10 µM (NCI/ADR-RES): 3%; inhibition of growth at 10 µM (HOP-92): 3%; inhibition of growth at 10 µM (MDA-MB-468): 3%; inhibition of growth at 10 µM (A498): 3%; inhibition of growth at 10 µM (RXF 393): 3%; inhibition of growth at 10 µM (K562): 3%; inhibition of growth at 10 µM (LOX IMVI): 3%; inhibition of growth at 10 µM (SNB-19): 3%; inhibition of growth at 10 µM (COLO 205): 3%; inhibition of growth at 10 µM (IGROV-1): 3%; inhibition of growth at 10 µM (MOLT-4): 3%
COc1cc2nc(-c3ccc(Cl)cc3)cc(OCCN3CCCC3)c2cc1OC,3%,3%,3%,3%,3%,3%,3%,3%,3%,3%,3%,3%,3%,3%,3%,3%,3%,3%,3%,3%,inhibition of growth at 10 µM (SK-MEL-28): 3%; inhibition of growth at 10 µM (NCI-H226): 3%; inhibition of growth at 10 µM (SK-MEL-2): 3%; inhibition of growth at 10 µM (NCI-H23): 3%; inhibition of growth at 10 µM (SW-620): 3%; inhibition of growth at 10 µM (SN12C): 3%; inhibition of growth at 10 µM (NCI/ADR-RES): 3%; inhibition of growth at 10 µM (HOP-92): 3%; inhibition of growth at 10 µM (MDA-MB-468): 3%; inhibition of growth at 10 µM (A498): 3%; inhibition of growth at 10 µM (RXF 393): 3%; inhibition of growth at 10 µM (K562): 3%; inhibition of growth at 10 µM (LOX IMVI): 3%; inhibition of growth at 10 µM (SNB-19): 3%; inhibition of growth at 10 µM (COLO 205): 3%; inhibition of growth at 10 µM (IGROV-1): 3%; inhibition of growth at 10 µM (MOLT-4): 3%
